Assay results published in ChEMBL document CHEMBL1137302 (J Med Chem, 2006).
The source made the active and inactive calls. The rule behind the calls is not given here.

Tests used:
[1] = target: T1, D(4) dopamine receptor (Homo sapiens, UniProt P21917); experiment: Agonist activity at human D4.4 receptor in HEK293 cells coexpressing G-alpha-qo5 by FLIPR; type: functional, cell-based
T1 sequence (P21917 whole entry): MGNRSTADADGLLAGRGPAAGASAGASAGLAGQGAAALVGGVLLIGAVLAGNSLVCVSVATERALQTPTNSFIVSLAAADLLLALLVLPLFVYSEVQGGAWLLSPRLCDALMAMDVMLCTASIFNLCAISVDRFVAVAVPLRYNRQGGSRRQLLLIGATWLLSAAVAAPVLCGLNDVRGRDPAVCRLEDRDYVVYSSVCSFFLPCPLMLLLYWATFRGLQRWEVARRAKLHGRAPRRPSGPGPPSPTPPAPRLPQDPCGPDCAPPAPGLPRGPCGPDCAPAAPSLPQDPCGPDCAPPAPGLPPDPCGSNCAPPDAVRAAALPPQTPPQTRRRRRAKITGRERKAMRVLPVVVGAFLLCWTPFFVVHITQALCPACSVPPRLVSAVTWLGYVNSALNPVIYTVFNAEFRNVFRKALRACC

[2] = target: T2, D(4) dopamine receptor (Homo sapiens) (UniProt P21917); experiment: Activity at human D4.4 receptor in HEK293 cells co-expressing Galphaqo5 by FLIPR; type: functional, cell-based; settings: filed as partial agonist
T2 sequence (whole entry): T1 sequence (P21917 whole entry)

[3] = target: T2, D(4) dopamine receptor (Homo sapiens); experiment: Agonist activity at human D4.4 receptor in HEK293 cells coexpressing G-alpha-qo5 by FLIPR upto 10 uM; type: functional, cell-based
[4] = Bioavailability in Sprague-Dawley rat at 1 mg/kg, po; type: ADME, organism-based; settings: in vivo
Method in brief: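 Single 1 mg/kg dose given iv, sc or orally to Sprague-Dawley rats, dogs and monkeys; plasma concentrations followed over time (mean ± SEM, n = 3). Cmax, AUC, half-life, clearance and bioavailability calculated from the curves.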

[5] = Agonist activity at ferret D4 receptor in HEK293 cells coexpressing G-alpha-qo5 by FLIPR; type: functional, cell-based, Mustela putorius furo; settings: Mustela putorius
Method in brief: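 HEK cells cotransfected with ferret D4 receptor and chimeric G protein Gqo5, with receptor activation read as a calcium flux signal on FLIPR. EC50 is the concentration giving half-maximal activation.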

[6] = Agonist activity at ferret D4 receptor in HEK293 cells coexpressing G-alpha-qo5 by FLIPR relative to dopamine; type: functional, Mustela putorius furo
[7] = test system: Rattus norvegicus; experiment: Proerectile activity in rat measured as incidence of penile erection at 0.1 umol/kg, sc; type: functional
Method in brief: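 Conscious male rats were given a single subcutaneous injection and observed for penile erections over the following 60 min. The read-out was the incidence of erections, expressed as % of animals ± SEM (n = 12–32 animals per group), with significance tested against controls. The value is the maximal incidence at the maximally effective dose.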

| SMILES | EC50 [1] [nM] | further results |
| --- | --- | --- |
| O=C(CN1CCC(c2cccc[n+]2[O-])CC1)Nc1ccccc1F | 270 |  |
| Cc1cccc(Cl)c1NC(=O)CN1CCC(c2ccccn2)CC1 | 60 |  |
| c1ccc(C2CCN(Cc3nc4ccccc4[nH]3)CC2)nc1 | 12 |  |
| O=C(CN1CCC(c2cccc[n+]2[O-])CC1)Nc1cc(Cl)cc(Cl)c1 | 160 |  |
| C=Cc1cccc(C(=O)NCN2CCC(c3cccc[n+]3[O-])CC2)c1 | 68 |  |
| Cc1cccc(NC(=O)CN2CCC(c3ccc(O)cc3)CC2)c1 | 70 | Activity [2]: Partial agonist |
| Cc1cc(C)cc(C(=O)NCN2CCC(c3cccc[n+]3[O-])CC2)c1 | 90 |  |
| O=C(CN1CCC(c2cccc[n+]2[O-])CC1)Nc1cccc(C(F)(F)F)c1 | 76 |  |
| Cc1cc(Cl)cc(C)c1NC(=O)CN1CCC(c2ccccn2)CC1 | 240 |  |
| Cc1ccc(C(=O)NCN2CCC(c3cccc[n+]3[O-])CC2)cc1C(F)(F)F | 85 |  |
| O=C(NCN1CCC(c2cccc[n+]2[O-])CC1)c1ccc(OC(F)(F)F)c(Cl)c1 | 170 |  |
| O=C(CN1CCC(c2cccc[n+]2[O-])CC1)Nc1cccc(OC(F)(F)F)c1 | 135 |  |
| COc1ccc(C2CCN(CC(=O)Nc3cccc(C)c3)CC2)cc1 |  | Activity [3]: inactive |
| O=C(CN1CCC(c2cccc[n+]2[O-])CC1)Nc1cccc(F)c1 | 160 |  |
| Cc1cccc(NC(=O)CN2CCC(c3ccccc3C)CC2)c1 | 340 |  |
| COc1cccc(C)c1NC(=O)CN1CCC(c2cccc[n+]2[O-])CC1 | 340 |  |
| Cc1cccc(NC(=O)CN2CCC(c3ccccc3C#N)CC2)c1 | 8 |  |
| N#Cc1cccc(C(=O)NCN2CCC(c3cccc[n+]3[O-])CC2)c1 | 840 |  |
| O=C(NCN1CCC(c2cccc[n+]2[O-])CC1)c1ccccc1 | 532 | Activity [2]: Partial agonist |
| Cc1cccc(NC(=O)CN2CCC(c3ccc(O)cn3)CC2)c1 | 3.8 | bioavailability [4]: 0% |
| O=C(CN1CCC(c2ccccn2)CC1)Nc1c(Cl)cc(Cl)cc1Cl | 145 |  |

| SMILES | EC50 [1] [nM] | further results |
| --- | --- | --- |
| Cc1cccc(NC(=O)CN2CCC(c3ccccc3)CC2)c1 | 170 |  |
| CCc1cccc(NC(=O)CN2CCC(c3cccc[n+]3[O-])CC2)c1 | 95 |  |
| COc1cccc(C)c1NC(=O)CN1CCC(c2ccccn2)CC1 | 40 |  |
| O=C(CN1CCC(c2cccc[n+]2[O-])CC1)Nc1cccc(-c2ccccc2)c1 | 360 |  |
| [O-][n+]1ccccc1C1CCN(Cc2nc3ccccc3[nH]2)CC1 | 54 | Activity [2]: Partial agonist |
| O=C(NCN1CCC(c2cccc[n+]2[O-])CC1)c1ccc(F)c(Cl)c1 | 63 |  |
| Cc1cc(C)cc(NC(=O)CN2CCC(c3cccc[n+]3[O-])CC2)c1 | 52 |  |
| O=C(CN1CCC(c2cccc[n+]2[O-])CC1)Nc1ccc(F)cc1C(F)(F)F | 473 |  |
| CCOc1cccc(C(=O)NCN2CCC(c3cccc[n+]3[O-])CC2)c1 | 324 |  |
| Cc1cccc(NC(=O)CN2CCC(c3cccc(F)c3)CC2)c1 | 512 |  |
| O=C(NCN1CCC(c2cccc[n+]2[O-])CC1)c1ccccn1 | 3150 |  |
| COc1cccc(C(=O)NCN2CCC(c3cccc[n+]3[O-])CC2)c1C | 685 |  |
| O=C(NCN1CCC(c2cccc[n+]2[O-])CC1)c1cnccc1Cl | 1290 |  |
| O=C(CN1CCC(c2cccc[n+]2[O-])CC1)Nc1cccc(Cl)c1 | 62 |  |
| Cc1cc(C(=O)NCN2CCC(c3cccc[n+]3[O-])CC2)ccc1F | 50 |  |
| O=C(NCN1CCC(c2cccc[n+]2[O-])CC1)c1cc(Cl)cc(Cl)c1 | 45 |  |
| Cc1cccc(NC(=O)CN2CCC(c3nccs3)CC2)c1 | 1 |  |
| O=C(CN1CCC(c2cccc[n+]2[O-])CC1)Nc1ccc(F)cc1F | 103 |  |
| O=C(CN1CCC(c2cccc[n+]2[O-])CC1)Nc1ccc(F)cc1 | 85 |  |
| Cc1ccc(Cl)c(NC(=O)CN2CCC(c3cccc[n+]3[O-])CC2)c1Cl | 346 |  |
| Cc1cccc(NC(=O)CN2CCC(c3ncccc3C#N)CC2)c1 | 36 |  |

| SMILES | EC50 [1] [nM] | further results |
| --- | --- | --- |
| Cc1cccc(NC(=O)CN2CCC(c3ccccc3F)CC2)c1 | 1 |  |
| Cc1cccc(NC(=O)CN2CCC(c3cccc(O)c3)CC2)c1 | 8 | Activity [2]: Partial agonist |
| Cc1cc(Br)ccc1NC(=O)CN1CCC(c2cccc[n+]2[O-])CC1 | 66 |  |
| Cc1cccc(C)c1NC(=O)CN1CCC(c2cccc[n+]2[O-])CC1 | 346 |  |
| Cc1ccc(C(=O)NCN2CCC(c3cccc[n+]3[O-])CC2)cc1C | 38 |  |
| Cc1cccc(NC(=O)CN2CCC(c3ccc(F)cc3)CC2)c1 |  | Activity [3]: inactive |
| Cc1cc(C(=O)NCN2CCC(c3cccc[n+]3[O-])CC2)ccc1Cl | 2460 |  |
| CSc1cccc(NC(=O)CN2CCC(c3cccc[n+]3[O-])CC2)c1 | 100 |  |
| CCc1cccc(C)c1NC(=O)CN1CCC(c2ccccn2)CC1 | 111 |  |
| Cc1cccc(C(=O)NCN2CCC(c3nccs3)CC2)c1 | 9.8 |  |
| Cc1cc(NC(=O)CN2CCC(c3cccc[n+]3[O-])CC2)ccc1F | 18 |  |
| CC(C)Oc1cccc(NC(=O)CN2CCC(c3cccc[n+]3[O-])CC2)c1 | 555 |  |
| COc1cc(C(=O)NCN2CCC(c3cccc[n+]3[O-])CC2)ccc1Cl | 159 |  |
| CN1CCc2cccc3c2[C@H]1Cc1ccc(O)c(O)c1-3 [APOMORPHINE] |  | EC50 [5]: 1.5 nM; Efficacy [6]: 84%; Activity [7]: 91% |
| Cc1ccc(Cl)cc1NC(=O)CN1CCC(c2cccc[n+]2[O-])CC1 | 126 |  |
| c1ccc(N2CCN(Cc3nc4ccccc4[nH]3)CC2)nc1 |  | Activity [2]: Partial agonist |
| O=C(NCN1CCC(c2cccc[n+]2[O-])CC1)c1ccc2ccccc2c1 | 115 |  |
| NCCc1ccc(O)c(O)c1 [DOPAMINE] |  | EC50 [5]: 2.7 nM |
| COc1ccccc1C1CCN(CC(=O)Nc2cccc(C)c2)CC1 | 420 |  |
| O=C(CN1CCC(c2cccc[n+]2[O-])CC1)NC1CCCCC1 | 294 | Activity [2]: Partial agonist |
| O=C(CN1CCC(c2cccc[n+]2[O-])CC1)Nc1cccc(Cl)c1Cl | 180 |  |
